Screening results deposited in PubChem by several laboratories.
MT stabilize HCS: microtubule stabilizers in HeLa cells | % tubulin-high responders, % at 10 µM | 200,000 tested, 0.83% active | HeLa tubulin immunostaining HCS, 24 h; share of cells brighter than vehicle mean+2SD;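 active = plate Z-score above 3 for both tubulin-high and condensed-nucleus cell shares, with cell loss under 80%, at 10 µM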;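 note: anti alpha tubulin signal scored within the nucleus-defined area of each cell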
b-catenin transl: beta-catenin nuclear translocation modulation | HeLa beta-catenin nuclear translocation, immunofluorescence imaging | nuclear translocation activity, % at 5 µM | 190,000 tested, 0.3% active | AID 1665;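 active = nuclear translocation activity above 50% at 5 µM, with a well cell count of 50 or more; inconclusive = wells under 50 cells across six images, flagged as toxic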;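 note: per-cell ratio of nuclear to cytoplasmic median beta-catenin stain intensity; plate controls were DMSO negative control for no effect and GSK-3 inhibitor IX positive control for full effect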
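Test system: human HeLa cells, endogenous beta-catenin. Times: 24 h compound exposure, 37°C. Measured by: beta-catenin immunofluorescence imaging with DAPI.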
Ins promoter up: MIN6 insulin promoter up-regulation; MIN6 insulin promoter-GFP reporter, high-content imaging; stronger effect = higher value; z-score at 5 µM; 190,000 tested, 0.3% active; AID 1625;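 active = z-score above 3 at 5 µM with at least 500 cells counted in the well; inconclusive = wells under 500 cells, flagged as cytotoxic or low count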
Wee1 degr inh: blocks degradation of human Wee1 kinase; AID 1321; HeLa Luc-Wee1K328M stability, luciferase luminescence; 100% = proteasome inhibitor MG132 effect; reporter increase, % at 5 µM; 220,000 tested, 1.2% active;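 active = activation above the mean of all tested compounds plus 3 SD, set per screening run, cut at about 8.8% in these data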;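 note: cells exposed to compound for 20 h before luminescence read; 0% = DMSO alone and 100% = MG132 at 30 µM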
Target sequence (P30291 whole entry K328M): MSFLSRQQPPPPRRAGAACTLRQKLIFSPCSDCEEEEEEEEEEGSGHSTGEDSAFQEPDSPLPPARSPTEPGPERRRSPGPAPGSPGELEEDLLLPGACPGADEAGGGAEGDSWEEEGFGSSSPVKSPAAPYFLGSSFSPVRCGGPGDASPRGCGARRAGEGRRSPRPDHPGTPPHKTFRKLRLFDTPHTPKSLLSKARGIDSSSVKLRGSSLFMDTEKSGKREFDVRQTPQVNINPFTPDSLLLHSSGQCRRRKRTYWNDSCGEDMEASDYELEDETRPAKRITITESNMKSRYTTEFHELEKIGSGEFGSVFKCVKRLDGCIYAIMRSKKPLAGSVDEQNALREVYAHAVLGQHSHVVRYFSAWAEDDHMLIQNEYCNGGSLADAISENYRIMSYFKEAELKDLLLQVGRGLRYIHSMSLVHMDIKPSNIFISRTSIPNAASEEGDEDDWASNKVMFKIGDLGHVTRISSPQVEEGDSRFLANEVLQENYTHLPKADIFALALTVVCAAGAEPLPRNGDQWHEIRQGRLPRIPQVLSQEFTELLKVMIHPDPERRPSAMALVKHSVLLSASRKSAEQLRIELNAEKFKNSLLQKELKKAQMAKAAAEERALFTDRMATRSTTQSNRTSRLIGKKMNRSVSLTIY
Autophagy HCS: modulators of autophagy. MEF GFP-LC3 puncta imaging; test concentration mostly 10 µM. calls only at 10 µM (by protocol). 190,000 tested, 0.98% active. AID 463193;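 active = percentage of spot-positive cells more than 3 SD above its plate mean, without a fluorescence outlier flag or 80% toxicity; inconclusive = no clear call, values can overlap the other calls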;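 note: spot-positive cell cutoff set from DMSO-treated cells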
Active calls of the source: *; i = inactive; ? = inconclusive; nt = no result shown; + = active, no number. Shown are actives, neighbours in structure and some others; about 2.9% of the full set was active somewhere.

SMILES | MT stabilize HCS | b-catenin transl | Ins promoter up | Wee1 degr inh | Autophagy HCS
O=C(Cn1c2ccccc2c(=O)c2ccccc21)N/N=C/c1cc([N+](=O)[O-])ccc1N1CCCCCC1 | 3 | 3 | -0.35 | 0 | +
Cc1sc(-n2c(C)cc(/C=C3\SC(=S)NC3=O)c2C)c(C#N)c1C | 18 | 80* | nt | -2 | i
O=C(/C=C/c1ccc(Br)o1)Nc1nnc(C2CC2)s1 | nt | 2 | -0.25 | -1 | nt
CCOC(=O)C1=C(C)NC2=C(C(=O)CC(c3cccs3)C2)C1c1cccs1 (stereo not given) | 18* | -3 | -0.31 | 0 | +
O=C(N/N=C/c1ccc(-c2cccc([N+](=O)[O-])c2)o1)c1ccccc1O | 3 | -2 | -0.13 | 5 | i
CC1=Nc2cc(C(=O)NCCCOC(C)C)ccc2Sc2ccc(C)cc21 | 12 | 38 | 1.6 | -1 | i
CCc1ccc2oc(-c3cc(N)cc(C)c3O)nc2c1 | 4 | 8 | -1.5 | 4 | +
COc1ccc([N+](=O)[O-])cc1NC(=O)/C=C/C(=O)O | 4 | -2 | -0.07 | 4 | i
Cc1ccc(-c2cc(C(=O)O)c3cc(Br)ccc3n2)o1 | 3 | -3 | 0.05 | 9.0* | i
CC(=O)Nc1ccc(NC(=O)CSc2nnc(-c3ccco3)o2)cc1 | 4 | -3 | 0.34 | 7 | +
CCOC(=O)c1c(CSc2cccs2)n(C)c2cc(Br)c(O)c(CN(C)C)c12 | 7 | -1 | -1.6 | -4 | i
CCOc1ccc(OCCCCn2ccnc2)cc1 | 2 | 0 | 3.5* | 1 | i
CN(C)c1c2ccccc2nc2c(F)c(F)c(F)c(F)c12 | 2 | 0 | nt | 1 | i
Nc1[nH]n(-c2ccccc2)c(=O)c1N=Nc1ccc2c(c1)OCCO2 | 5 | 1 | -1.3 | 1 | i
CCN(C(=O)CSc1nnc2c3ccccc3n(CC)c2n1)C1CCS(=O)(=O)C1 (stereo not given) | 4 | 1 | -0.23 | 0 | i
COc1cccc(C2=CC(c3cccs3)n3nnnc3N2)c1 (stereo not given) | 33* | 1 | nt | 1 | i
COc1ccc(-c2nn3c(-c4cccc(C)c4)nnc3s2)cc1OC | 33* | nt | nt | 1 | i
Cc1ccccc1OCC(=O)Nc1ccc2c(c1)OCO2 | 5 | -1 | -0.27 | 2 | i
COC(=O)c1nnn(-c2nonc2N)c1CN1CCc2ccccc21 | 36* | 0 | -0.22 | 4 | i
C/C(=N\NC1=N[C@H]2CS(=O)(=O)C[C@H]2S1)c1ccccc1 | nt | 1 | -0.09 | -2 | nt
COc1ccc(-c2c(C(F)(F)F)oc3c(CN4CCN(C)CC4)c(O)ccc3c2=O)cc1 | 1 | 0 | -0.06 | 2 | i
CCn1c(SCC(=O)NC(=O)NCc2ccco2)nc2sc(C)c(C)c2c1=O | 1 | 2 | nt | 9.8* | i
O=C(NCCc1ccc(Cl)cc1)Nc1ccc(Cl)cc1 | nt | 1 | -0.04 | 0 | nt
CN(C)S(=O)(=O)c1ccc(Cl)c(NC(=O)CSc2nc3ccccc3c(=O)n2CCCN2CCOCC2)c1 | 1 | -2 | -0.19 | 4 | i
Cc1ccc2c(CC(=O)NCCc3ccc(S(N)(=O)=O)cc3)coc2c1 | nt | 1 | 0.02 | -1 | nt
SMILES | MT stabilize HCS | b-catenin transl | Ins promoter up | Wee1 degr inh | Autophagy HCS
COc1ccc(N(C)C(=S)Oc2ccc(C(=O)Nc3ccccc3)cc2)cc1 | 44* | -2 | 0.31 | 3 | i
O=C(COC(=O)Cc1ccccc1[N+](=O)[O-])NC1CCCC1 | 5 | 0 | -0.7 | -3 | +
Cc1cc(C)cc(C(=O)N2CC(=O)Nc3ccccc32)c1 | 28* | 154* | -2.4 | -2 | +
Nc1nnc(Cc2ccccc2F)s1 | 4 | -2 | -0.34 | -3 | +
Cc1cc(C)n(-c2ccc(C(=O)N3CCC(CO)(Cc4ccccc4)CC3)cc2)n1 | nt | 1 | -0.39 | -3 | i
COC(=O)c1ccc([N+](=O)[O-])cc1N1C(=O)C2C3CCC(C3)C2C1=O (stereo not given) | 1 | -1 | -0.37 | 0 | i
Cc1[nH][nH]c(=O)c1C(c1ccc(-c2ccc(Cl)c(C(=O)O)c2)o1)c1c(C)[nH][nH]c1=O | 1 | -1 | 0.27 | -1 | +
Cc1ccc(Nc2nnc(SC3CCOC3=O)s2)cc1 (stereo not given) | 5 | -2 | -0.18 | 0 | i
COC(=O)Nc1ccc(S(=O)(=O)N2CCCCC2C(=O)O)cc1 (stereo not given) | 3 | -3 | 0.34 | 4 | i
CO[C@@]1(NC(=O)Cc2cccs2)C(=O)N2C(C(=O)O)=C(COC(N)=O)CS[C@@H]21 | 4 | -2 | nt | 10* | i
Cc1ccc(C(=O)n2nc(-c3ccccc3)nc2NCc2ccco2)cc1 | 3 | -1 | 0.35 | 3 | i
O=C(Nc1ccc(N2CCCCC2)cc1)c1cccnc1 | 5 | 0 | 3.4* | 1 | i
O=C(O)/C=C/c1ccc2noc(-c3ccccc3)c2c1 | 2 | 1 | -0.32 | 26* | i
CCOC(=O)C1=NN(C(=O)c2ccc(OC)cc2)C(O)(c2ccc(Cl)cc2)C1 (stereo not given) | 2 | nt | -0.62 | -2 | i
N#CC(c1ccccc1)c1ccc2c(C(F)(F)F)cc(C(F)(F)F)nc2n1 (stereo not given) | 3 | nt | 0.41 | -1 | i
O=C(COc1ccc2c(c1)CCC2)N1CCN(c2ccccc2F)CC1 | 4 | 1 | 2 | 10* | i
O=C(CSc1ncn[nH]1)NC1CC2CCC1C2 (stereo not given) | 2 | 0 | 1.2 | 1 | +
CCOC(=O)Cc1n[nH]c(=O)c2ccccc12 | 4 | -1 | 0.28 | 4 | i
COc1ccc(C(=O)Nc2nnc(-c3cccs3)s2)cc1 | 31 | -2 | 0.41 | 0 | +
COc1ccc(/C=N/NC(N)=S)cc1OC(=O)c1cccc2ccccc12 | 35* | nt | nt | 1 | i
N#Cc1ccc(CSC2=NCCN2)cc1 | 5 | 0 | 0.12 | 9.8* | i
COc1cc(C)c(C(C)C)cc1S(=O)(=O)n1cnc(C)c1 | 14* | 93* | 0.39 | 4 | i
CCOc1ccc(C(CC(=O)O)NS(=O)(=O)c2ccc(C)cc2)cc1OC (stereo not given) | 7 | -2 | 1.2 | 1 | i
CCc1ccc(NC(=O)N(Cc2ccco2)C(C)c2cccs2)cc1 (stereo not given) | 2 | -2 | -1 | 3 | i
CC(Cc1ccsc1)NC(=O)CCc1nnc(CCc2ccccc2)o1 (stereo not given) | 4 | 2 | 0.33 | 0 | i
O=C(CC1NCCNC1=O)Nc1ccc([N+](=O)[O-])cc1 (stereo not given) | 8 | -7 | 0.34 | 4 | i
COc1ccc(CCN=C(C)C2=C(O)C(c3ccccc3)OC2=O)cc1OC (stereo not given) | 2 | -1 | -0.11 | -3 | i
